This passage reports viability, residual activity and inhibition results from ChEMBL document CHEMBL1152649, “Synthesis, cytotoxicity and human telomerase inhibition activities of a series of 1,2-heteroannelated anthraquinones and anthra[1,2-d]imidazole-6,11-dione homologues” (2009).

Assay [1] in a line: Cytotoxicity against human H1299 cells at 100 uM after 48 hrs by MTT assay. Type of assay: functional. As to conditions: NCI-H1299, 48 h. The method in brief:
(§1)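 H1299 non-small cell lung cancer cells were grown in RPMI 1640 with 10% FBS, penicillin and streptomycin at 37 °C under 5% CO2. About 2 × 10³ cells per well were seeded and left 24 h. Compounds were dissolved fresh in DMSO, diluted into complete medium and applied for 48 h. MTT was then added for 4 h at 37 °C, followed by lysis buffer (20% SDS, 50% DMF) for 16 h, and absorbance was read at 550 nm.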
(Tetrazolium assays rely on reduction of a dye to a coloured formazan, in cell work by metabolically active cells.)

Assay [2] is described as follows: Cytotoxicity against human H1299 cells at 10 uM after 48 hrs by MTT assay. Type of assay: functional. Particulars: NCI-H1299, 48 h. The method, boiled down: as §1
Assay [3] concerns the target Telomerase reverse transcriptase (Homo sapiens) (UniProt O14746). Description: Inhibition of TERT in human H1299 cells assessed as residual transcriptional activity at 100 uM after 24 hrs by SEAP reporter gene assay; values are per cent of control. For orientation: In a reporter assay the amount or activity of a reporter protein is the signal.
Assay [4] in a line: Cytotoxicity against human H1299 cells at 1 uM after 48 hrs by MTT assay. In kind it is functional. Particulars: NCI-H1299, 48 h. The method, boiled down:
as §1

Assay [5] has as its target Telomerase reverse transcriptase (Homo sapiens) (UniProt O14746). Description: Inhibition of TERT in human H1299 cells assessed as residual transcriptional activity at 10 uM after 24 hrs by SEAP reporter gene assay; values are per cent of control.
Assay [6] has the same target. Put plainly: Inhibition of TERT in human H1299 cells assessed as residual transcriptional activity at 1 uM after 24 hrs by SEAP reporter gene assay; values are per cent of control.
The target is the same in assay [7]. Put plainly: Inhibition of telomerase in human H1299 cells up to 100 uM by TRAP assay. Type of assay: cell-based. The method in brief: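 PCR-based telomeric repeat amplification protocol (TRAP). The telomerase source was total lysate of H1299 lung cancer cells, with protein measured against BSA standards. Controls were extract without inhibitor and RNase A-treated extract.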

The source made the active and inactive calls. The calls are words filed in the database; no cut-off is given here.

Chain of Telomerase reverse transcriptase (Homo sapiens) (O14746 whole entry): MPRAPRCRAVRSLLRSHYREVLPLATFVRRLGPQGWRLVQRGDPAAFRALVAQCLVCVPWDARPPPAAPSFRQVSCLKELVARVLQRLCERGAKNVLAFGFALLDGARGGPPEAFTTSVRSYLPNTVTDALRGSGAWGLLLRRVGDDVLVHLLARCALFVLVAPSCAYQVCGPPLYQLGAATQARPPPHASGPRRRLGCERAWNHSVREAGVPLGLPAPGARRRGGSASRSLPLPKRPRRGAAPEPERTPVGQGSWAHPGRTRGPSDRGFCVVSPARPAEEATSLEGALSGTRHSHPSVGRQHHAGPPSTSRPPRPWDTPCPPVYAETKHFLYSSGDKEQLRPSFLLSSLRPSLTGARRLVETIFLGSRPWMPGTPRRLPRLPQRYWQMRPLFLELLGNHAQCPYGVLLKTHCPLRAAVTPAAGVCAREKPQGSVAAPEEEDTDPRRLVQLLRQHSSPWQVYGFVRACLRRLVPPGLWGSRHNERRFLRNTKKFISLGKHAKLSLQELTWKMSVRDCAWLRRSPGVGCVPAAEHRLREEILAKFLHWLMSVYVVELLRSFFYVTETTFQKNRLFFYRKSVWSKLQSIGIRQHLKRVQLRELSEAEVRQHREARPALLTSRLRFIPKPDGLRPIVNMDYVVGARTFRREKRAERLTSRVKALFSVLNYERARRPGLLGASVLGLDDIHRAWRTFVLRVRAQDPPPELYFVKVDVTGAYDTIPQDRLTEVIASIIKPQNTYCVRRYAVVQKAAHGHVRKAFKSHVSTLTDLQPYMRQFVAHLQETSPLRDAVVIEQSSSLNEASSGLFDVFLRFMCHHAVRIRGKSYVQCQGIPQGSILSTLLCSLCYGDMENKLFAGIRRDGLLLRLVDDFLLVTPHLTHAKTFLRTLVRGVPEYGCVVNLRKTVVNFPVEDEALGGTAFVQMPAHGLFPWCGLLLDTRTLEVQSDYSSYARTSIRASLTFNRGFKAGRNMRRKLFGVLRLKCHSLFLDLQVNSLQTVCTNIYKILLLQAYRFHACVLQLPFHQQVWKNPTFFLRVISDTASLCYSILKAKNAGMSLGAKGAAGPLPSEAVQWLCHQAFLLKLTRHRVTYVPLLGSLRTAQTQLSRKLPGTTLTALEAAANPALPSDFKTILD

As to `CCCCCCCc1nc2ccc3c(c2[nH]1)C(=O)c1ccccc1C3=O`, the viability (usually a read-out of living cells in per cent, often relative to untreated cells) at 100 µM in assay [1] came to 40%. Besides, the viability at 10 µM in assay [2] turned out to be 69%. The figures for the residual activity in assay [3], in assay [5] and in assay [6] were 32%, 88% and 89%, respectively. The viability at 1 µM in assay [4] was 85%. In assay [7], the inhibition entry was “inactive”.

Consider `CCC(C)c1nc2ccc3c(c2[nH]1)C(=O)c1ccccc1C3=O` (stereo unspecified), for which the viability at 100 µM in assay [1] turned out to be 43%. Also, the viability at 10 µM in assay [2] is 83%. In addition, the figures for the residual activity in assay [3], in assay [5] and in assay [6] were 11%, 58% and 67%, respectively. Also, the viability at 1 µM in assay [4] turned out to be 77%. Further, the inhibition entry in assay [7] is “inactive”.

Turning to `O=C1c2ccccc2C(=O)c2c1ccc1[nH]c(=S)[nH]c21`, in assay [1], the viability at 100 µM was found to be 54%. The viability at 10 µM in assay [2] is 99%. Moreover, the figures for the residual activity in assay [3], in assay [5] and in assay [6] were 31%, 100% and 97%, respectively. For the same compound, in assay [4], the viability at 1 µM was found to be 101%. The inhibition result in assay [7] is “inactive”.

Consider `O=C1c2ccccc2C(=O)c2c1ccc1nc(-c3ccc([N+](=O)[O-])cc3)[nH]c21`, for which the viability at 100 µM in assay [1] turned out to be 33%. In addition, the viability at 10 µM in assay [2] was 52%. Moreover, the residual activity (as a rule, the signal under treatment as a percentage of the control signal) was 6% in assay [3], 62% in assay [5] and 85% in assay [6]. Further, the viability at 1 µM in assay [4] worked out at 84%. Moreover, the inhibition entry in assay [7] is “inactive”.

With `CC1(c2ccccc2)Nc2ccc3c(c2N1)C(=O)c1ccccc1C3=O` (stereo unspecified), the viability at 100 µM in assay [1] was found to be 29%. The viability at 10 µM in assay [2] came to 99%. Moreover, the residual activity in assay [3] is 29%; in assay [5], 97%; in assay [6], 99%. Further, the viability at 1 µM in assay [4] amounted to 99%. Further, the inhibition entry in assay [7] was “inactive”.

Regarding `O=C1c2ccccc2C(=O)c2c1ccc1nc(CCl)[nH]c21`, the viability at 100 µM in assay [1] stood at 26%. Also, the viability at 10 µM in assay [2] was 79%. In addition, the residual activity turned out to be 5% in assay [3], 81% in assay [5] and 94% in assay [6]. Besides, the viability at 1 µM in assay [4] came out at 80%. Moreover, the inhibition entry in assay [7] was “inactive”.

With `Cc1nc2ccc3c(c2nc1C)C(=O)c1ccccc1C3=O`, in assay [1], the viability at 100 µM turned out to be 25%. The viability at 10 µM in assay [2] stood at 69%. In addition, the residual activity worked out at 26% in assay [3], 88% in assay [5] and 95% in assay [6]. In assay [4], the viability at 1 µM was 78%. Further, in assay [7], the inhibition entry was “inactive”.

Consider `COc1ccc(OC)c(-c2nc3ccc4c(c3[nH]2)C(=O)c2ccccc2C4=O)c1`, for which the viability at 100 µM in assay [1] was found to be 13%. Moreover, in assay [2], the viability at 10 µM is 39%. Besides, the residual activity in assay [3] turned out to be 41%; in assay [5], 76%; in assay [6], 77%. The viability at 1 µM in assay [4] was found to be 91%. Also, in assay [7], the inhibition result is “inactive”.

Consider `CC/C=C/c1nc2ccc3c(c2[nH]1)C(=O)c1ccccc1C3=O`, for which the viability at 100 µM in assay [1] was 14%. Moreover, the viability at 10 µM in assay [2] worked out at 48%. The values for the residual activity in assay [3], in assay [5] and in assay [6] were 13%, 34% and 63%, respectively. The viability at 1 µM in assay [4] was determined as 69%. Also, the inhibition result in assay [7] is “inactive”.

For the compound `Cc1nc2ccc3c(c2[nH]1)C(=O)c1ccccc1C3=O`, the viability at 100 µM in assay [1] was determined as 33%. Also, in assay [2], the viability at 10 µM worked out at 44%. In addition, the values for the residual activity in assay [3], in assay [5] and in assay [6] were 19%, 82% and 101%, respectively. In addition, the viability at 1 µM in assay [4] came out at 64%. Also, in assay [7], the inhibition entry was “inactive”.

Regarding `CC(C)c1nc2ccc3c(c2[nH]1)C(=O)c1ccccc1C3=O`, the viability at 100 µM in assay [1] was 34%. Also, the viability at 10 µM in assay [2] stood at 73%. The figures for the residual activity in assay [3], in assay [5] and in assay [6] were 13%, 76% and 83%, respectively. Further, the viability at 1 µM in assay [4] was 95%. For the same compound, the inhibition result in assay [7] is “inactive”.

On to `CC(C)(C)c1nc2ccc3c(c2[nH]1)C(=O)c1ccccc1C3=O`, for which the viability at 100 µM in assay [1] amounted to 56%. For the same compound, the viability at 10 µM in assay [2] stood at 81%. In addition, the values for the residual activity in assay [3], in assay [5] and in assay [6] were 29%, 87% and 88%, respectively. Besides, the viability at 1 µM in assay [4] was determined as 83%. Besides, the inhibition entry in assay [7] is “inactive”.

Take `CCCCc1nc2ccc3c(c2[nH]1)C(=O)c1ccccc1C3=O`: the viability at 100 µM in assay [1] was found to be 20%. The viability at 10 µM in assay [2] amounted to 70%. Also, the figures for the residual activity in assay [3], in assay [5] and in assay [6] were 36%, 84% and 91%, respectively. Moreover, the viability at 1 µM in assay [4] was 85%. Besides, in assay [7], the inhibition result was “inactive”.
